The source made the active and inactive calls. The calls are words filed in the database; no cut-off is given here.
Experiments:
Histone deacetylase 5 = Histone deacetylase 5 (Homo sapiens, UniProt Q9UQL6); assay: Inhibition of recombinant human HDAC5 expressed in baculovirus expression system using Boc-Lys(trifluoroacetyl)-AMC as substrate preincubated for 1 hr followed by substrate addition measured after 2 hrs by fluorescence assay
In short: (§1)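 Recombinant HDAC incubated with serial compound dilutions at 30 °C for 1 h. Reaction run 2 h at 30 °C, stopped with developer containing trypsin and TSA. Fluorescence read after 30 min at 360/460 nm. Inhibition relative to control wells; IC50 from variable-slope fit.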

MV4-11 [1] = assay: Antiproliferative activity against human MV4-11 cells assessed as cell death at 2 to 10 uM after 24 to 48 hrs by CellTiter-Blue assay; type: functional, cell-based
In short: (§2)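 MV4-11 and PC-3 cells treated with 10 or 2 μM (or 0 μM) and sampled at 24 and 48 h. Viable cells measured by CellTiter-Blue resorufin fluorescence, read as in the EC50 assay, which is proportional to viable cell number. Representative of n = 2 experiments.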

Histone deacetylase 8 = target: T1, Histone deacetylase 8 (Homo sapiens, UniProt Q9BY41); assay: Inhibition of full length recombinant human C-terminal His-tagged HDAC8 expressed in baculovirus expression system using Boc-Lys(trifluoroacetyl)-AMC as substrate preincubated for 1 hr followed by substrate addition measured after 2 hrs by fluorescence assay; in short: as §1
T1 sequence (Q9BY41 whole entry): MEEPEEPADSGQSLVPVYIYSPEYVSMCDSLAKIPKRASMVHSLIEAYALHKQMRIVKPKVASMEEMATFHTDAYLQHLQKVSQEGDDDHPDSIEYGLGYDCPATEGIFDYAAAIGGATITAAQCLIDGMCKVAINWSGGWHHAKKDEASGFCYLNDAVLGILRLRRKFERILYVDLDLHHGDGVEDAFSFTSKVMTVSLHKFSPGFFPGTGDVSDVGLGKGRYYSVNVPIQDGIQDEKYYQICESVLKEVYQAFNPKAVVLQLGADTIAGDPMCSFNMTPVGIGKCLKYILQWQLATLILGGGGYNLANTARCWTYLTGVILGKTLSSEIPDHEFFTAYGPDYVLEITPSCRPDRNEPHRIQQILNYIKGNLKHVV

[2] = target: Histone deacetylase 3 (Homo sapiens) (UniProt O15379); conditions: 0.25 to 2 uM
Histone deacetylase 2 = Histone deacetylase 2 (Homo sapiens, UniProt Q92769); conditions: 0.25 to 2 uM
PC-3 [3] = assay: Downregulation of HDAC1 protein expression in human PC3 cells at 1 to 2 uM after 24 hrs by Western blot method; type: functional, cell-based
In short: (§3)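 MV4-11 (1,500,000/well) or PC-3 (300,000/well) grown 12 h, then treated 24 h at 1 and 2 μM, with 5 μM SAHA as reference. RIPA lysis, sonication and centrifugation, BCA normalization. NuPAGE 4–12% Bis-Tris gel in MES, transfer, primary antibodies 1/1000 overnight at 4 °C. Actin as loading control.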

[4] = target: Histone deacetylase 3/Nuclear receptor corepressor 2 (HDAC3/NCoR2) (Homo sapiens, UniProt O15379); assay: Inhibition of full length recombinant human C-terminal His-tagged HDAC3/N-terminal GST-tagged NCOR2 co-expressed in baculovirus expression system using Boc-Lys(acetyl)-AMC as substrate preincubated for 1 hr followed by substrate addition measured after 2 hrs by fluorescence assay; in short: as §1
Histone deacetylase 1 = Histone deacetylase 1 (Homo sapiens, UniProt Q13547); assay: Inhibition of full length recombinant human C-terminal FLAG/His-tagged HDAC1 expressed in baculovirus expression system using Boc-Lys(acetyl)-AMC as substrate preincubated for 1 hr followed by substrate addition measured after 2 hrs by fluorescence assay; in short: as §1
PC-3 [5] = assay: Antiproliferative activity against human PC3 cells assessed as cell viability at 2 uM after 48 hrs by CellTiter-Blue assay relative to control; type: functional, cell-based; in short: as §2
MV4-11 [6] = assay: Downregulation of HDAC6 protein expression in human MV4-11 cells at >= 0.5 uM after 24 hrs by Western blot analysis; type: functional, cell-based
In short: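 MV4-11 cells treated 24 h at 0.25, 0.5, 1 and 2 μM, with 5 μM SAHA as reference. RIPA lysates normalized by BCA, run on 4–12% Bis-Tris gels, probed with primary antibodies at 1/1000 overnight at 4 °C. HDAC6 and acetylated histones/tubulin detected; actin as loading control. Representative of n = 2.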

MV4-11 [7] = assay: Cell cycle arrest in human MV4-11 cells assessed as accumulation at subG1 phase after 24 hrs by propidium iodide staining based flow cytometry; type: functional
MV4-11 [8] = assay: Induction of apoptosis in human MV4-11 cells assessed as increase in cleaved caspase-3 level at 1 to 2 uM after 24 hrs by Western blot method; type: functional, cell-based; in short: as §3
PC-3 [9] = assay: Induction of morphological changes in human PC3 cells at 2 to 10 uM after 48 hrs by phase contrast microscopic method; type: functional, cell-based
In short: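 PC-3 cells treated 48 h with vehicle (DMSO), 2 μM or 10 μM and examined by phase-contrast light microscopy for morphology. Representative of n = 2.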

Sequence of Histone deacetylase 5 (Q9UQL6 whole entry): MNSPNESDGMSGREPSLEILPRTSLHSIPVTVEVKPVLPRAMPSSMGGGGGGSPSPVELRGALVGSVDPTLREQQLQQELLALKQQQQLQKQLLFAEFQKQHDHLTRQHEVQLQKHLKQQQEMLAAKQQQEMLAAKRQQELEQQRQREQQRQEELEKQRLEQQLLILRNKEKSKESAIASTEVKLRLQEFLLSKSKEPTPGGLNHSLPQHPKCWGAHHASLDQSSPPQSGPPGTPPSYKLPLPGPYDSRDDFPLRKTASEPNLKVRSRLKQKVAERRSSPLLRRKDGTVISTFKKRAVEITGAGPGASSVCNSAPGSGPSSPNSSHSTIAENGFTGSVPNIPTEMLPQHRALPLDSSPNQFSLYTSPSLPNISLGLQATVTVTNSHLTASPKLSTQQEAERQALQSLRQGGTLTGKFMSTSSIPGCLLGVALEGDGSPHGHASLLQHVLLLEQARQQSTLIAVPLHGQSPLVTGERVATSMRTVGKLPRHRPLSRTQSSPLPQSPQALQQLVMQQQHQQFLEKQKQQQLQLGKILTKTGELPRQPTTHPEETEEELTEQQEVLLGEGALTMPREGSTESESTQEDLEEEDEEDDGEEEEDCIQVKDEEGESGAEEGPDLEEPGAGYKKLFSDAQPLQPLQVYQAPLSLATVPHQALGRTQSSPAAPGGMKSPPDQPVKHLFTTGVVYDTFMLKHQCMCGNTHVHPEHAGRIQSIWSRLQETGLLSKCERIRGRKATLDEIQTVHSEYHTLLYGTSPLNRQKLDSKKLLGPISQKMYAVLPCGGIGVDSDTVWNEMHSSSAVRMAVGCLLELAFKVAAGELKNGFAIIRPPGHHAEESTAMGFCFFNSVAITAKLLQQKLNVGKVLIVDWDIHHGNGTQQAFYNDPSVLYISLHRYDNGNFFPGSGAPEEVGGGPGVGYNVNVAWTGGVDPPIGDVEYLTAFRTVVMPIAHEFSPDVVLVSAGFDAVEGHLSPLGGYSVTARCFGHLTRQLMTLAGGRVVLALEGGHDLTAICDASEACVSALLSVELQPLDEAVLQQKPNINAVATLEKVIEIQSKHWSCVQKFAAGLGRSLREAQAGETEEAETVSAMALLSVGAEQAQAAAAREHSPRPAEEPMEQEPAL
Sequence of Histone deacetylase 1 (Q13547 whole entry): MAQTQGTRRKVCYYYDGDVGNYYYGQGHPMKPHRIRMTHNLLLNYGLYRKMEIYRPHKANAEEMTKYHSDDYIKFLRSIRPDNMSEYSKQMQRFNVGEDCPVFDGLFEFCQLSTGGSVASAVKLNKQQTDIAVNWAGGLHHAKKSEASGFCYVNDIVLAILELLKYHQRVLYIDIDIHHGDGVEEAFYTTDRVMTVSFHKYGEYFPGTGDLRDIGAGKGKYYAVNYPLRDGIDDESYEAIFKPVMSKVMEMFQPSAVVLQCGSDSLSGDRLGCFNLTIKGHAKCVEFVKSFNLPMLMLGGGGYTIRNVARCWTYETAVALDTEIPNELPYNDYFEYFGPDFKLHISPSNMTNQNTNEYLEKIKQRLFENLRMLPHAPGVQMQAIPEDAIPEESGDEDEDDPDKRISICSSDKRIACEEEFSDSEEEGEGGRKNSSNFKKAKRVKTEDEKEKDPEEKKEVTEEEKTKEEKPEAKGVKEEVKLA
Sequence of Histone deacetylase 2 (Q92769 whole entry): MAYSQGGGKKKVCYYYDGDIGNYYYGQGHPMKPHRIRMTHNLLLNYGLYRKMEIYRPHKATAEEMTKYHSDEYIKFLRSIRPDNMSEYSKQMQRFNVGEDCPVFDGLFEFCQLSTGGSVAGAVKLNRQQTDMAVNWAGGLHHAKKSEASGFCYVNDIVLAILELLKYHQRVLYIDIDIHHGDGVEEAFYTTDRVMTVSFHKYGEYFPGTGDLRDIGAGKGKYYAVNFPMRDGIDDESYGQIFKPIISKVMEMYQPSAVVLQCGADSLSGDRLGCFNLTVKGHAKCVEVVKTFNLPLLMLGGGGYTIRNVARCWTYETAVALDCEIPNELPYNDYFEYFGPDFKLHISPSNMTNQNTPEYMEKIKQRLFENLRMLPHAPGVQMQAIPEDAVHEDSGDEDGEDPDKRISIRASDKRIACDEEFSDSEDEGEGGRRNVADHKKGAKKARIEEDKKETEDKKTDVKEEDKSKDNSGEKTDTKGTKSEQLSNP
Sequence of Histone deacetylase 3 (Homo sapiens) (O15379 whole entry): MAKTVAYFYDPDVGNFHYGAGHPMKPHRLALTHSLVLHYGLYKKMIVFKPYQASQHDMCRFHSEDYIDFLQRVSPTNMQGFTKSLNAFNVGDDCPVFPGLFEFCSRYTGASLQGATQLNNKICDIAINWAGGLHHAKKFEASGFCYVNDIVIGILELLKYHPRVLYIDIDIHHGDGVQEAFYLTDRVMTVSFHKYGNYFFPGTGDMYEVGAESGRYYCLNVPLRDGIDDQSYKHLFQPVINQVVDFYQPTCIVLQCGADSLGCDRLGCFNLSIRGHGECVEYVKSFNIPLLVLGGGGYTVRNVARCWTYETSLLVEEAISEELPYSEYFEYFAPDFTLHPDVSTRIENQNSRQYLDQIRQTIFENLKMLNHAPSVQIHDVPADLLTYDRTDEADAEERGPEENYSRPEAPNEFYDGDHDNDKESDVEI
Sequence of Histone deacetylase 3/Nuclear receptor corepressor 2 (HDAC3/NCoR2) (O15379 whole entry): as above
Sequence of Histone deacetylase 3/Nuclear receptor corepressor 2 (HDAC3/NCoR2) (Q9Y618 whole entry, further chain): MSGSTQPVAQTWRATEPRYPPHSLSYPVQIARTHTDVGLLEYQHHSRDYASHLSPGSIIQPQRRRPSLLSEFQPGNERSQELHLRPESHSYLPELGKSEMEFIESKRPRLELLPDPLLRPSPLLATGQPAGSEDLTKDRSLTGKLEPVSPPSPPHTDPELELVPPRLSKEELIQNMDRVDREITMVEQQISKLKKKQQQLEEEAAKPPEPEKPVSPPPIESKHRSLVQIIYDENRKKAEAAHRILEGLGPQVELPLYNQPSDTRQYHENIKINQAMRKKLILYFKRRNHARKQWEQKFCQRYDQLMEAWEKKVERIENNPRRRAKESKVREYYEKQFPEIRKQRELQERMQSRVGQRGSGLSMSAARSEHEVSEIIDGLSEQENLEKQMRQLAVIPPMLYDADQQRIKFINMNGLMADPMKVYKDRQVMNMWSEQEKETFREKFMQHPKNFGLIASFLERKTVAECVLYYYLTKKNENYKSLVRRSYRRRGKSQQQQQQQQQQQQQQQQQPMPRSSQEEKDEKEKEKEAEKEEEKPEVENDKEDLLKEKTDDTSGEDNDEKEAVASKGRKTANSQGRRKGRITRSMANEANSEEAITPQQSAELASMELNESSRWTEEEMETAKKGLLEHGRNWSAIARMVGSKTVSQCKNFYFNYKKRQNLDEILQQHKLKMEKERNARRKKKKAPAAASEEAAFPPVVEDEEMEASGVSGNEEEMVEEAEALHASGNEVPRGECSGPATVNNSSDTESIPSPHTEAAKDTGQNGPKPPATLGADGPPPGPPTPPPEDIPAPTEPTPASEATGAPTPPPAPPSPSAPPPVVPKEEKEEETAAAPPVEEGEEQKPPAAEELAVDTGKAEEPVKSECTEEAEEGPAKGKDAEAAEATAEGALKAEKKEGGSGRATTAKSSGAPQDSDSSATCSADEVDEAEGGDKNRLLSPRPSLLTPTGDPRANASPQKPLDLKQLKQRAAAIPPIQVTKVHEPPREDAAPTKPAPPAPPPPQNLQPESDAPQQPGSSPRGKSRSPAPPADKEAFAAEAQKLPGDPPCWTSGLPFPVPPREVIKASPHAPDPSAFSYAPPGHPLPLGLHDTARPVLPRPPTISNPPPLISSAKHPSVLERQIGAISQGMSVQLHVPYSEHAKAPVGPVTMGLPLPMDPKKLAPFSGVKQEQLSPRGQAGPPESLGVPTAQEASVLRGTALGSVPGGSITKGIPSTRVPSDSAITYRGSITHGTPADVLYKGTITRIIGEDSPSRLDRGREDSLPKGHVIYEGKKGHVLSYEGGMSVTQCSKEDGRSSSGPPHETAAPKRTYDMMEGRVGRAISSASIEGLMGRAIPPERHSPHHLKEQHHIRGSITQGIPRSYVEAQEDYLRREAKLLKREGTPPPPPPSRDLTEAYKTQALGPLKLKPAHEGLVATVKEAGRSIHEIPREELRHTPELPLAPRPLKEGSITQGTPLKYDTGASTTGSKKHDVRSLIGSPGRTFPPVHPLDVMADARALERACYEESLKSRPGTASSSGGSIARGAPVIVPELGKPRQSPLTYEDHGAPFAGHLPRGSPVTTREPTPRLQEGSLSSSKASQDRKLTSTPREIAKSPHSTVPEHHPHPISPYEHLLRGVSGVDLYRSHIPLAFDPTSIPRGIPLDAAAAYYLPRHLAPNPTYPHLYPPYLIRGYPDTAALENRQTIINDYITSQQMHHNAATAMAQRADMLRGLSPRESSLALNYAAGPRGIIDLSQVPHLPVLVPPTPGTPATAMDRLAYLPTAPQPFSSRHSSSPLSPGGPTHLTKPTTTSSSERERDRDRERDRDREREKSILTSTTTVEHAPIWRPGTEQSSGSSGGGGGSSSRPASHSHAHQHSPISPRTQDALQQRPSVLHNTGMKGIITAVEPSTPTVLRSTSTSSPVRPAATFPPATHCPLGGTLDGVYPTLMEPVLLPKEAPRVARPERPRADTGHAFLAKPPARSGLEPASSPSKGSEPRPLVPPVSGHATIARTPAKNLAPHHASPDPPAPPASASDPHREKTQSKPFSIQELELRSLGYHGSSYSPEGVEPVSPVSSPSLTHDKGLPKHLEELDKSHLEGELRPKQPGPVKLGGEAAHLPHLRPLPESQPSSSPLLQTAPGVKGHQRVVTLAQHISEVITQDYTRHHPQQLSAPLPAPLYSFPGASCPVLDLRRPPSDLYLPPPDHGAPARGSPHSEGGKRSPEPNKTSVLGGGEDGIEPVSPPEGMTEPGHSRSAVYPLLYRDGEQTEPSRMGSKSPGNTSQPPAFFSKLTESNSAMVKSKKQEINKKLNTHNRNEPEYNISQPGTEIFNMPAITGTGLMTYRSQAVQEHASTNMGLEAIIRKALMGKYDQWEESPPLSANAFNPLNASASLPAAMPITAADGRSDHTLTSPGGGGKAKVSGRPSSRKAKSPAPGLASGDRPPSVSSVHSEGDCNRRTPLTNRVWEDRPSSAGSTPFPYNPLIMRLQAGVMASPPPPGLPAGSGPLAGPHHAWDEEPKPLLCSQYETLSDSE

IC50 (Histone deacetylase 5): > 50000 nM
IC50 (Histone deacetylase 8): 626 nM
inhibition [2]: Active
inhibition (Histone deacetylase 2): Active
IC50 [4]: 1.41 nM
IC50 (Histone deacetylase 1): 9.54 nM
SMILES: CCCNNC(=O)c1ccc(NC(=O)[C@H](Cc2c[nH]c3ccccc23)NC(=O)c2ccc(OC)cc2)cc1
Activity (MV4-11 [1]): Active
Activity (PC-3 [3]): inactive
Activity (PC-3 [5]): inactive
Activity (MV4-11 [6]): Active
Activity (MV4-11 [7]): Dose-dependent effect
Activity (MV4-11 [8]): Active
Activity (PC-3 [9]): inactive
